In brackets after ≈: the same amount, converted by molar mass. Activity calls are given as the source filed them. The rule behind the calls is not given here.
Tests used:
Candida parapsilosis [1] = assay: Antifungal activity against Candida parapsilosis ATCC 22019 after 48 hrs in the presence of 10% FBS by broth dilution method; format: functional; settings: Lodderomyces parapsilosis, ATCC 22019, 48 h
Candida albicans [2] = assay: Antifungal activity against Candida albicans ATCC 10231 after 48 hrs by broth dilution method; format: functional; settings: ATCC 10231, 48 h
Nakaseomyces glabratus [3] = assay: Antifungal activity against Candida glabrata ATCC 2001 after 48 hrs by broth dilution method; format: functional, CBS 138; settings: Nakaseomyces glabratus, CBS 138, 48 h
Candida parapsilosis [4] = assay: Antifungal activity against Candida parapsilosis ATCC 22019 after 48 hrs by broth dilution method; format: functional; settings: Lodderomyces parapsilosis, ATCC 22019, 48 h
Nakaseomyces glabratus [5] = assay: Fungicidal activity against Candida glabrata ATCC 2001 at 4 times MIC incubated for 24 hrs by time kill assay; format: functional; settings: CBS 138
Summary of the method: (§1)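 Overnight YPD cultures were diluted in RPMI 1640 to OD600 0.12–0.13; initial inoculum 1–4 × 10^5 CFU/mL. […] Shaken at 200 rpm, 35 °C, for 24 h, sampling at 0, 3, 6, 9, 12 and 24 h. Serial dilutions were plated on PDA and CFU counted; detection limit 100 CFU/mL; duplicate.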

[6] = Cytotoxicity against HEK293 cells assessed as cell survival at 7.8 ug/mL after 24 hrs by resazurin-based fluorescence assay; settings: human, read-out: Survival
Summary of the method: (§2)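 Cells were grown in DMEM with 10% FBS and 1% Pen/Strep at 37 °C, 5% CO2. HEK-293 was seeded at 10000 cells/well; A549 and BEAS-2B at 3000 cells/well. After 16 h, cells were exposed for 24 h to final 0.13–31 µg/mL in 0.1–0.4% DMSO, then given resazurin for 6–10 h. Read at ex 560/em 590. […] Run in duplicate.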

Candida albicans [7] = assay: Antifungal activity against itraconazole and fluconazole resistant Candida albicans ATCC MYA-1003 after 48 hrs by broth dilution method; format: functional; settings: Candida albicans, ATCC MYA-1003, 48 h
Summary of the method: (§3)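 CLSI M27-A3 broth microdilution with minor modifications. Overnight YPD culture grown at 35 °C, 200 rpm, adjusted to OD600 0.12, diluted in RPMI 1640 buffered to pH 7.0 with 0.165 M MOPS to a final 1–2 × 10^3 CFU/mL. Test compounds at 0.015–31.3 µg/mL, 48 h at 35 °C, DMSO <1.25%. […] Triplicate.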

[8] = Cytotoxicity against human A549 cells assessed as cell survival at 7.8 ug/mL after 24 hrs by resazurin-based fluorescence assay; settings: read-out: Survival; summary of the method: as §2
Pichia kudriavzevii = assay: Antifungal activity against Candida krusei ATCC 6258 after 48 hrs by broth dilution method; format: functional; settings: Pichia kudriavzevii, ATCC 6258, 48 h
Summary of the method: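 Yeasts tested per CLSI M27-A3 with minor changes. An overnight YPD culture (35 °C, 200 rpm) was adjusted to OD600 0.12 and diluted in MOPS-buffered RPMI 1640 (pH 7.0) to a final 1–2 × 10^3 CFU/mL. Compounds 0.015–31.3 µg/mL, DMSO <1.25%.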

[9] = Aqueous solubility of the compound; format: physicochemical; settings: buffer
Candida albicans [10] = assay: Antifungal activity against itraconazole and fluconazole susceptible Candida albicans ATCC MYA-2310 after 48 hrs by broth dilution method; format: functional; settings: Candida albicans, ATCC MYA-2310, 48 h
Candida albicans [11] = assay: Antifungal activity against itraconazole and fluconazole susceptible Candida albicans ATCC MYA-2876 after 48 hrs by broth dilution method; format: functional; settings: Candida albicans, ATCC MYA-2876, 48 h
Aspergillus flavus = assay: Antifungal activity against Aspergillus flavus ATCC MYA-3631 after 48 hrs by broth dilution method; format: functional; settings: ATCC MYA-3631, 48 h
Candida parapsilosis [12] = assay: Fungistatic activity against Candida parapsilosis ATCC 22019 up to 8 times MIC incubated for 24 hrs by time kill assay; format: functional; summary of the method: as §1
Aspergillus nidulans [13] = assay: Antifungal activity against Aspergillus nidulans ATCC 38163 after 48 hrs in the presence of 10% FBS by broth dilution method; format: functional; settings: ATCC 38163, 48 h
Candida albicans [14] = assay: Antifungal activity against Candida albicans ATCC 64124 after 48 hrs by broth dilution method; format: functional; settings: Candida albicans, ATCC 64124, 48 h; summary of the method: as §3
Candida albicans [15] = assay: Antifungal activity against itraconazole and fluconazole resistant Candida albicans ATCC 90819 after 48 hrs by broth dilution method; format: functional; settings: Candida albicans, ATCC 90819, 48 h; summary of the method: as §3
Candida albicans [16] = assay: Antibiofilm activity against voriconazole resistant Candida albicans ATCC 64124 sessile cells incubated for 24 hrs by XTT reduction assay; format: functional; settings: ATCC 64124, 24 h
Summary of the method: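 Strain B grown overnight in YPD broth at 35 °C, diluted to OD600 0.1 (~10^6 CFU/mL), then grown statically for 24 h at 37 °C to form biofilm. Washed with PBS, then drug in RPMI 1640 at 0.12–62.5 µg/mL for 24 h at 37 °C. Read-out: XTT 0.5 mg/mL with menadione 1 µM, 2 h, A490. SMIC50/SMIC80 are 50%/80% decreases versus drug-free biofilm. Duplicate.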

Candida albicans [17] = assay: Antifungal activity against Candida albicans ATCC 10231 after 48 hrs in the presence of 10% FBS by broth dilution method; format: functional; settings: ATCC 10231, 48 h
Aspergillus terreus = assay: Antifungal activity against Aspergillus terreus ATCC MYA-3633 after 48 hrs by broth dilution method; format: functional; settings: Aspergillus terreus, ATCC MYA-3633, 48 h
Summary of the method: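 Molds tested per CLSI M38-A2. Spores were harvested from sporulating PDA cultures by filtering through glass wool and counted on a hemocytometer. Serial dilutions (0.03–31.3 µg/mL) were made in RPMI 1640 buffered to pH 7.0 with 0.165 M MOPS, final inoculum 5 × 10^5 CFU/mL.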

Aspergillus nidulans [18] = assay: Antifungal activity against Aspergillus nidulans ATCC 38163 after 48 hrs by broth dilution method; format: functional; settings: Aspergillus nidulans, ATCC 38163, 48 h
Summary of the method: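 A. nidulans run per CLSI M38-A2. PDA spores were filtered through glass wool and counted by hemocytometer. Test range 0.03–31.3 µg/mL in MOPS-buffered RPMI 1640 (pH 7.0), final 5 × 10^5 CFU/mL.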

[19] = Solubility of the compound in DMSO; format: physicochemical
Candida albicans [20] = assay: Ratio of MIC80 for voriconazole resistant Candida albicans ATCC 64124 sessile cells to MIC for voriconazole resistant Candida albicans ATCC 64124; format: functional
[21] = Cytotoxicity against human BEAS2B cells assessed as cell survival at 7.8 ug/mL after 24 hrs by resazurin-based fluorescence assay; settings: BEAS-2B cells, read-out: Survival; summary of the method: as §2
Candida albicans [22] = assay: Antifungal activity against itraconazole and fluconazole resistant Candida albicans ATCC MYA-1237 after 48 hrs by broth dilution method; format: functional; settings: Candida albicans, ATCC MYA-1237, 48 h; summary of the method: as §3
A549 [23] = assay: Cytotoxicity against human A549 cells up to 15.5 ug/mL after 24 hrs by resazurin-based fluorescence assay; format: cell-based; settings: a549, 24 h
Summary of the method: (§4)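 Cells grown in DMEM with 10% FBS at 37 °C, 5% CO2, and seeded at 10000 (HEK-293) or 3000 (BEAS-2B, A549) per well. After 16 h, exposed 24 h to 0.13–31 µg/mL final in medium with 0.1–0.4% DMSO. Resazurin added for 6–10 h; fluorescence read at 560/590 nm and survival normalized to DMSO control after background subtraction. Triton X-100 12.5% v/v positive control; duplicate.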

HEK293 = assay: Cytotoxicity against HEK293 cells at 7.8 ug/mL after 24 hrs by resazurin-based fluorescence assay; format: cell-based; settings: human, hek293, 24 h; summary of the method: as §4
BEAS-2B = assay: Cytotoxicity against human BEAS2B cells at 7.8 ug/mL after 24 hrs by resazurin-based fluorescence assay; format: cell-based; summary of the method: as §4
Candida albicans [24] = assay: Antifungal activity against Candida albicans ATCC 10231 at 3.9 ug/mL incubated for 1 hr by propidium iodide staining-based fluorescence microscopic method; format: functional
Summary of the method: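 C. albicans ATCC 10231 from an overnight YPD culture (35 °C, 200 rpm) was transferred into RPMI 1640 and exposed to drug. Membrane integrity was assessed by uptake of propidium iodide under fluorescence microscopy.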

A549 [25] = assay: Cytotoxicity against human A549 cells up to 7.8 ug/mL after 24 hrs by resazurin based fluorescence assay; format: cell-based; settings: a549, 24 h; summary of the method: as §4
Candida albicans [26] = assay: Inhibition of 14alpha-demethylase in Candida albicans ATCC 10231 assessed as eburicol levels at […] by GC-MS analysis; parameters: scale not given: the % may be the effect or the level left
Candida albicans [27] = assay: Inhibition of 14alpha-demethylase in Candida albicans ATCC 10231 assessed as ergosterol levels at […] by GC-MS analysis; parameters: scale not given: the % may be the effect or the level left
Candida albicans [28] = assay: Fungicidal activity against Candida albicans ATCC 10231 at 4 times MIC incubated for 24 hrs by time kill assay; format: functional; summary of the method: as §1
Candida albicans [29] = assay: Inhibition of 14alpha-demethylase in Candida albicans ATCC 10231 assessed as total sterol levels at […] by GC-MS analysis; parameters: scale not given: the % may be the effect or the level left
Candida albicans [30] = assay: Inhibition of 14alpha-demethylase in Candida albicans ATCC 10231 assessed as 14alpha-methyl ergosta-8,24(28)-dien-3beta,6alpha-diol levels at […] by GC-MS analysis; parameters: scale not given: the % may be the effect or the level left
Candida albicans [31] = assay: Inhibition of 14alpha-demethylase in Candida albicans ATCC 10231 assessed as lanosterol levels at […] by GC-MS analysis; parameters: scale not given: the % may be the effect or the level left

Compound	MIC (Candida parapsilosis [1])	MIC (Candida albicans [2])	MIC (Nakaseomyces glabratus [3])	MIC (Candida parapsilosis [4])	MIC (Candida albicans [7])	MIC (Pichia kudriavzevii)	solubility [9]	MIC (Candida albicans [10])	MIC (Candida albicans [11])	MIC (Aspergillus flavus)	Activity (Candida parapsilosis [12])	MIC (Aspergillus nidulans [13])	MIC (Candida albicans [14])	MIC (Candida albicans [15])	MIC50 (Candida albicans [16])	MIC80 (Candida albicans [16])	MIC (Candida albicans [17])	MIC (Aspergillus terreus)	MIC (Aspergillus nidulans [18])	MIC (Candida albicans [22])	other results
CCCCCCCCCCCCN1CCN(CC(O)(Cn2cncn2)c2ccc(F)cc2F)CC1 (configuration not stated)	0.06 µg/mL	3.9 µM (≈ 1.92 µg/mL)	2 µM (≈ 0.983 µg/mL)	0.03 µM (≈ 0.0148 µg/mL)	31.7 µM (≈ 15.6 µg/mL)	0.98 µM (≈ 0.482 µg/mL)	Soluble	15.9 µM (≈ 7.82 µg/mL)	7.9 µM (≈ 3.88 µg/mL)	3.9 µM (≈ 1.92 µg/mL)	Active	3.9 µg/mL	15.9 µM (≈ 7.82 µg/mL)	7.9 µM (≈ 3.88 µg/mL)	7.8 µg/mL (≈ 15.9 µM)	15.6 µg/mL (≈ 31.7 µM)	1.95 µg/mL	7.9 µM (≈ 3.88 µg/mL)	7.9 µM (≈ 3.88 µg/mL)	15.9 µM (≈ 7.82 µg/mL)	Activity (Nakaseomyces glabratus [5]): Active; viability at 24 h, 7.8 ug/mL [6]: < 40%; viability at 24 h, 7.8 ug/mL [8]: < 40%; solubility [19]: Soluble; Ratio (Candida albicans [20]): 1 - 2; viability at 24 h, 7.8 ug/mL [21]: < 40%
CCCCCCCCN1CCN(CC(O)(Cn2cncn2)c2ccc(F)cc2F)CC1 (configuration not stated)		9 µM (≈ 3.92 µg/mL)	35.8 µM (≈ 15.6 µg/mL)	0.1 µM (≈ 0.0436 µg/mL)	2.2 to 71.9 µM (≈ 0.958 to 31.3 µg/mL)	17.9 µM (≈ 7.8 µg/mL)		> 71.9 µM	71.9 µM (≈ 31.3 µg/mL)	4.5 µM (≈ 1.96 µg/mL)			71.9 µM (≈ 31.3 µg/mL)	35.8 µM (≈ 15.6 µg/mL)				9 µM (≈ 3.92 µg/mL)	9 µM (≈ 3.92 µg/mL)	71.9 µM (≈ 31.3 µg/mL)	Activity (A549 [23]): Non-Toxic; Activity (HEK293): Toxic; Activity (BEAS-2B): Toxic
CCCCCCCCCCN1CCN(CC(O)(Cn2cncn2)c2ccc(F)cc2F)CC1 (configuration not stated)	0.06 µg/mL	2.1 µM (≈ 0.974 µg/mL)	> 67.5 µM	0.03 µM (≈ 0.0139 µg/mL)	8.4 µM (≈ 3.89 µg/mL)	4.2 µM (≈ 1.95 µg/mL)	Soluble	16.8 µM (≈ 7.79 µg/mL)		0.5 µM (≈ 0.232 µg/mL)	Active	0.975 µg/mL	8.4 µM (≈ 3.89 µg/mL)	8.4 µM (≈ 3.89 µg/mL)	15.6 µg/mL (≈ 33.6 µM)	62.5 µg/mL (≈ 135 µM)	0.975 µg/mL	2.1 µM (≈ 0.974 µg/mL)	2.1 µM (≈ 0.974 µg/mL)	16.8 µM (≈ 7.79 µg/mL)	Activity (Candida albicans [24]): inactive; Activity (A549 [25]): Non-Toxic; Activity (Candida albicans [26]): 1.25%; Activity (Candida albicans [27]): 30.1%; Activity (Candida albicans [28]): Active; Activity (Candida albicans [29]): 2.8 to 14.4%; Activity (Candida albicans [30]): 15.4%; solubility [19]: Soluble; Activity (HEK293): Toxic; Activity (BEAS-2B): Toxic; Activity (Candida albicans [31]): 33.4%

Source: ChEMBL document CHEMBL4024783, “Alkylated Piperazines and Piperazine-Azole Hybrids as Antifungal Agents” (J Med Chem, 2018)
